{"source": "paper PMC5352491", "about": "(ACS chemical neuroscience, 2016)", "key": {"μ-OR [1]": {"tested_on": "μ-OR", "assay": "biotin protection endocytosis assay", "type": "cell-based", "conditions": "10 μM each, 30 min"}, "μ-OR [2]": {"tested_on": "μ-OR", "assay": "fluorescent endocytosis assay", "type": "cell-based", "conditions": "30 min; DAMGO 1 μM, others 10 μM"}, "[3]": {"biological_target": "human δ opioid receptor (δ-OR) (Homo sapiens, UniProt P41143)", "sequence (P41143 whole entry)": "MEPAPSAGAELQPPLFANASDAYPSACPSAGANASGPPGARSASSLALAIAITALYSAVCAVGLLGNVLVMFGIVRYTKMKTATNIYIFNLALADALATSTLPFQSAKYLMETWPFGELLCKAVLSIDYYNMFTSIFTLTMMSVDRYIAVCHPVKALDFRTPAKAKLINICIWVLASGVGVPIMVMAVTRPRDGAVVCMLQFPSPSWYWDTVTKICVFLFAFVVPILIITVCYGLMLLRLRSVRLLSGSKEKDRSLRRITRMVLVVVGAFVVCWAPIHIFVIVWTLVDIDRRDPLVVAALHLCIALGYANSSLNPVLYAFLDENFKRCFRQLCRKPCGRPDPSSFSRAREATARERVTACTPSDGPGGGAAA", "assay": "calcium mobilization assay, δ-OR agonist activity", "type": "cell-based", "conditions": "for activity at δ-OR (agonist or antagonist): up to 50.0 μM; for δ-OR agonist activity in HTS of extract / LC-MS fractions: approximately 20.0 μg/mL, DPDPE control 100 nM"}, "human μ-OR [4]": {"biological_target": "T1, human μ-OR (Homo sapiens, UniProt P35372)", "assay": "cell-based", "conditions": "HEK-293T, read-out: β-arrestin-2 Emax (%)"}, "human μ-OR [5]": {"biological_target": "T1, human μ-OR", "assay": "cell-based", "conditions": "HEK-293T, read-out: Gi Emax(%)"}, "κ-OR": {"biological_target": "κ-OR (Homo sapiens, UniProt P41145)", "sequence (P41145 whole entry)": "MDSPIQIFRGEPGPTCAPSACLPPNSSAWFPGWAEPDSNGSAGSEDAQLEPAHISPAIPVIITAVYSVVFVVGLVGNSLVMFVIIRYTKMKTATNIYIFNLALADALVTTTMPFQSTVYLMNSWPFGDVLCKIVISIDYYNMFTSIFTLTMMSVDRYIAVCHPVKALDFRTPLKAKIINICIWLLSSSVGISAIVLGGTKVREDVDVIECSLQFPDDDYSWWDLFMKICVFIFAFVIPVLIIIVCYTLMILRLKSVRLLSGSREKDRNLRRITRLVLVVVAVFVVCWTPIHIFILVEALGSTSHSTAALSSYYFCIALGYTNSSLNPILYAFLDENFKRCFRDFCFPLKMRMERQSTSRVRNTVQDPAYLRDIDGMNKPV", "assay": "κ-OR agonist/antagonist screen", "type": "cell-based", "conditions": "up to 50.0 μM"}, "[6]": {"biological_target": "human μ opioid receptor (μ-OR) (Homo sapiens, UniProt P35372)", "sequence (P35372 whole entry)": "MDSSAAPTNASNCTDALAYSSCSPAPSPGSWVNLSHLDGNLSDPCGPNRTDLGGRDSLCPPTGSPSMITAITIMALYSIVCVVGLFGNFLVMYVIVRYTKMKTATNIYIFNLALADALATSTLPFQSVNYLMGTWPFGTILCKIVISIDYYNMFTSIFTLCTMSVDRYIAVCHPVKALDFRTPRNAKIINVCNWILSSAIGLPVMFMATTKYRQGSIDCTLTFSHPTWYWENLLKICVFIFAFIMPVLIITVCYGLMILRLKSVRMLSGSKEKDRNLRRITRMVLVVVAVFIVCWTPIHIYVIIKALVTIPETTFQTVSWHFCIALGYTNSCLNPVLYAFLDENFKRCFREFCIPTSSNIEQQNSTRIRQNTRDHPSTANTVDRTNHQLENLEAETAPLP", "assay": "cell-based", "type": "cell-based"}, "HEK 293T cells": {"tested_on": "HEK 293T cells", "assay": "toxicity seen in the β-arrestin-2 recruitment assay", "type": "cell-based", "conditions": "cells of the β-arrestin-2 dose-response"}, "WT C57BL/6 mice [7]": {"tested_on": "WT C57BL/6 mice", "conditions": "unknown target; cited from earlier work"}, "WT C57BL/6 mice [8]": {"tested_on": "WT C57BL/6 mice", "conditions": "mouse, in vivo, ip, 40 mg/kg"}, "WT C57BL/6 mice [9]": {"tested_on": "WT C57BL/6 mice", "assay": "forced swim test, wild type mice", "type": "in vivo", "conditions": "40 mg/kg ip; for antidepressant-like activity in forced swim test: p = 0.003 vs saline, 40 mg/kg", "in_short": "(§1)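 Male C57BL/6 mice (wild type or δ-OR knockout littermates, 8–10 weeks, 9 per group) on a 12-h reversed light/dark cycle, tested in the dark phase after 2 h room habituation. Given saline vehicle or test compound (40 mg/kg ip), then placed in a water cylinder (30 cm diameter, 22–24 cm deep, 36.0 ± 0.2 °C) for 6 min. Video recorded; seconds immobile scored.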"}, "δ-KO C57BL/6 mice [10]": {"tested_on": "δ-KO C57BL/6 mice", "assay": "forced swim test, δ-OR knockout mice", "type": "in vivo", "conditions": "40 mg/kg ip, p = 0.20 vs saline", "in_short": "as §1"}, "δ-KO C57BL/6 mice [11]": {"tested_on": "δ-KO C57BL/6 mice", "conditions": "mouse, in vivo, ip, 40 mg/kg"}}, "note": "Entries after “also recorded” stand apart in the source; their conditions may differ. Like-named read-outs stand apart in the source and are kept apart here.", "data": [{"compound": "CCC(=O)C(CC(C)N(C)C)(c1ccccc1)c1ccccc1", "note": "(centres unmarked) [methadone (S6), methadone]", "values": [{"measurement": "μ-OR endocytosis, biotin protection assay", "setting": "μ-OR [1]", "result": "promoted significant endocytosis; also recorded: promoted μ-OR endocytosis"}, {"measurement": "μ-OR endocytosis by immunofluorescence", "setting": "μ-OR [2]", "result": "also promoted endocytosis; also recorded: promoted μ-OR endocytosis"}]}, {"compound": "O=C1c2ccccc2-[n+]2ccc3c([nH]c4ccccc43)c21", "note": "[fascaplysin (17), fascaplysin]", "values": [{"measurement": "activity at δ-OR (agonist or antagonist)", "setting": "[3]", "result": "no significant agonist or antagonist activity"}, {"measurement": "Emax", "setting": "human μ-OR [4]", "result": 78, "unit": "%"}, {"measurement": "Emax", "setting": "human μ-OR [5]", "result": 111, "unit": "%"}, {"measurement": "activity at κ-OR (agonist or antagonist)", "setting": "κ-OR", "result": "no significant agonist or antagonist activity"}, {"measurement": "μ-OR endocytosis, biotin protection assay", "setting": "μ-OR [1]", "result": "promoted substantial endocytosis; also recorded: promoted μ-OR endocytosis"}, {"measurement": "μ-OR endocytosis by immunofluorescence", "setting": "μ-OR [2]", "result": "promoted substantial endocytosis; also recorded: promoted μ-OR endocytosis"}, {"measurement": "EC50", "setting": "[6]", "result": "6.3 ± 0.2", "unit": "µM"}, {"measurement": "Emax", "setting": "[6]; read-out: Emax at the μ-OR", "result": 100, "unit": "%"}, {"measurement": "toxic concentration", "setting": "HEK 293T cells", "result": "higher than 50 μM"}]}, {"compound": "C[C@@H](NC(=O)[C@@H](N)Cc1ccc(O)cc1)C(=O)NCC(=O)N(C)[C@@H](Cc1ccccc1)C(=O)NCCO", "note": "[DAMGO (6), DAMGO]", "values": [{"measurement": "μ-OR endocytosis, biotin protection assay", "setting": "μ-OR [1]", "result": "promoted significant endocytosis"}, {"measurement": "μ-OR endocytosis, biotin protection assay", "setting": "μ-OR [1]; listed as DAMGO", "result": "promoted μ-OR endocytosis"}, {"measurement": "μ-OR endocytosis by immunofluorescence", "setting": "μ-OR [2]", "result": "also promoted endocytosis; also recorded: promoted μ-OR endocytosis"}]}, {"compound": "CNc1c2c(c3nc4ccccc4c4c3c1N=C4)NCCC2=O", "note": "[plakinidine A (19), plakinidine A]", "values": [{"measurement": "activity at δ-OR (agonist or antagonist)", "setting": "[3]", "result": "not active"}, {"measurement": "activity at μ-OR (agonist or antagonist)", "setting": "[6]", "result": "not active"}]}, {"compound": "CC(C)c1c2c(c3nc4ccccc4c4c3c1N=C4)NCCC2=O", "note": "[plakinidine B (20), plakinidine B]", "values": [{"measurement": "activity at δ-OR (agonist or antagonist)", "setting": "[3]", "result": "not active"}, {"measurement": "activity at μ-OR (agonist or antagonist)", "setting": "[6]", "result": "not active"}]}, {"compound": "COc1cc2ccnc3c2c(c1O)NC=C3", "note": "[9-demethyl aaptamine (11), 9-demethyl aaptamine]", "values": [{"measurement": "δ-OR agonist activity in HTS of extract / LC-MS fractions", "setting": "[3]", "result": "measurable δ-OR agonist activity"}, {"measurement": "μ-OR agonist activity in HTS of extract / LC-MS fractions", "setting": "[6]", "result": "very weak partial agonism"}, {"measurement": "EC50", "setting": "[6]; read-out: EC50 μ-OR", "result": "6.03 ± 1.2", "unit": "µM"}]}, {"compound": "COC1=Cc2ccnc3ccnc(c23)C1=O", "note": "[demethyl (oxy) –aaptamine (12), demethyl (oxy) –aaptamine]", "values": [{"measurement": "δ-OR agonist activity in HTS of extract / LC-MS fractions", "setting": "[3]", "result": "measurable δ-OR agonist activity"}, {"measurement": "μ-OR agonist activity in HTS of extract / LC-MS fractions", "setting": "[6]", "result": "very weak partial agonism"}, {"measurement": "EC50", "setting": "[6]; read-out: EC50 μ-OR", "result": "4.1 ± 1.2", "unit": "µM"}]}, {"compound": "O=C1c2ccccc2-[n+]2ccc3c([nH]c4cc(Br)ccc43)c21", "note": "[10 bromofascaplysin (18), 10 bromofascaplysin]", "values": [{"measurement": "EC50", "setting": "[6]; read-out: EC50 μ-OR", "result": "4.2 ± 3.7", "unit": "µM"}]}, {"compound": "mitragynine [mitragynine (21)]", "values": [{"measurement": "μ-OR endocytosis by immunofluorescence", "setting": "μ-OR [2]", "result": "did not promote receptor endocytosis"}]}, {"compound": "CN1CC[C@]23c4c5ccc(O)c4O[C@H]2[C@@H](O)C=C[C@H]3[C@H]1C5", "note": "[morphine (1), morphine]", "values": [{"measurement": "μ-OR endocytosis, biotin protection assay", "setting": "μ-OR [1]", "result": "induced no significant endocytosis"}, {"measurement": "μ-OR endocytosis by immunofluorescence", "setting": "μ-OR [2]", "result": "did not promote significant endocytosis"}]}, {"compound": "COc1cc2ccnc3c2c(c1OC)NC=C3", "note": "[aaptamine (10), aaptamine]", "values": [{"measurement": "effect on immobility time in forced swim test", "setting": "WT C57BL/6 mice [7]", "result": "significant effect on the immobility time"}, {"measurement": "effect on general locomotion", "setting": "WT C57BL/6 mice [8]", "result": "no effect on general locomotion"}, {"measurement": "antidepressant-like activity in forced swim test", "setting": "WT C57BL/6 mice [9]; listed as Aaptamine", "result": "showed antidepressant-like activity in WT"}, {"measurement": "antidepressant-like activity in forced swim test", "setting": "WT C57BL/6 mice [9]; listed as aaptamine", "result": "showed antidepressant-like activity"}, {"measurement": "time immobile in forced swim test (average)", "setting": "WT C57BL/6 mice [9]; saline ~30 s", "result": "~ 10 s"}, {"measurement": "EC50", "setting": "[3]", "result": "5.1 ± 0.2", "unit": "µM"}, {"measurement": "effect in forced swim test", "setting": "δ-KO C57BL/6 mice [10]; listed as Aaptamine", "result": "antidepressant-like activity in WT but not δ-KO mice"}, {"measurement": "effect in forced swim test", "setting": "δ-KO C57BL/6 mice [10]; listed as aaptamine", "result": "no effect"}, {"measurement": "effect on general locomotion", "setting": "δ-KO C57BL/6 mice [11]", "result": "no effect on general locomotion"}, {"measurement": "EC50", "setting": "[6]", "result": "10.1 ± 1.4", "unit": "µM"}]}]}
